26 molecules from ChEMBL document CHEMBL2346589, “Fragment-based drug discovery of 2-thiazolidinones as inhibitors of the histone reader BRD4 bromodomain” (J Med Chem, 2013) can be followed below.

Data set [1] concerns the target T1, Bromodomain-containing protein 4 (Homo sapiens, UniProt O60885). Put plainly: Displacement of FITC-labeled (+)-JQ1 from bromodomain BRD4(1) (unknown origin) expressed in Escherichia coli BL21(DE3) after 4 hrs by fluorescence anisotropy assay. In short, it runs like this:
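BRD4(1), His6-tagged, expressed in E. coli BL21(DE3) codon plus RIL, Ni-NTA purified, tag removed with TEV, then gel filtration. Varied compound concentrations, DMSO 5‰ final. 4 h equilibration in the dark at room temperature. IC50 from two independent experiments.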

The target of data set [2] is T1, Bromodomain-containing protein 4. Put plainly: Displacement of FITC-labeled (+)-JQ1 from bromodomain BRD4(1) (unknown origin) expressed in Escherichia coli BL21(DE3) at 50 uM after 4 hrs by fluorescence anisotropy assay relative to control. In short, it runs like this: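 Same BRD4(1) fluorescence anisotropy competition set-up: 45 nM protein, 5 nM FITC-(+)-JQ1 tracer, HEPES pH 7.4/CHAPS buffer, 4 h in the dark at room temperature, ex 485/em 530 nm. Single ligand concentration of 50 μM, reported as percent inhibition.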

The test system of the next data set is HT-29. The data set is described as follows: Growth inhibition of human HT-29 cells after 72 hrs by sulforhodamine B assay. Format: functional. As to conditions: HT-29, 72 h. In short, it runs like this:
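HT-29 cells in McCoy's 5A with 10% FBS at 37 °C, 5% CO2. DMSO stocks (0.01 mol/L) diluted in normal saline. Graded concentrations applied in triplicate for 72 h, then SRB staining with A560 read-out. Inhibition rate from A560 treated/control. GI50 from four independent experiments, mean ± SD.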
For orientation: The SRB assay estimates cell density from bound dye.

The nature of data set [3]: Intrinsic clearance in human liver microsomes at 1 uM after 5 mins by LC/MS/MS analysis. It is filed as ADME, Microsome. As to conditions: read-out: CLH. In short, it runs like this: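 Liver microsomes at 0.5 mg/mL with 1 μM compound in 0.1 M phosphate pH 7.4, 1 mM EDTA, 5 mM MgCl2. Preincubated 5 min at 37 °C, then started with 1 mM NADPH. Sampled at 0, 5, 10 and 30 min, quenched with cold acetonitrile. Parent remaining measured by LC/MS/MS.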
On the technique in general: Liver microsomes are vesicles of endoplasmic reticulum, rich in cytochrome P450 enzymes.

The target in a further data set is T2, CYP1A2 (Homo sapiens, UniProt P05177).
T2 sequence (P05177 whole entry): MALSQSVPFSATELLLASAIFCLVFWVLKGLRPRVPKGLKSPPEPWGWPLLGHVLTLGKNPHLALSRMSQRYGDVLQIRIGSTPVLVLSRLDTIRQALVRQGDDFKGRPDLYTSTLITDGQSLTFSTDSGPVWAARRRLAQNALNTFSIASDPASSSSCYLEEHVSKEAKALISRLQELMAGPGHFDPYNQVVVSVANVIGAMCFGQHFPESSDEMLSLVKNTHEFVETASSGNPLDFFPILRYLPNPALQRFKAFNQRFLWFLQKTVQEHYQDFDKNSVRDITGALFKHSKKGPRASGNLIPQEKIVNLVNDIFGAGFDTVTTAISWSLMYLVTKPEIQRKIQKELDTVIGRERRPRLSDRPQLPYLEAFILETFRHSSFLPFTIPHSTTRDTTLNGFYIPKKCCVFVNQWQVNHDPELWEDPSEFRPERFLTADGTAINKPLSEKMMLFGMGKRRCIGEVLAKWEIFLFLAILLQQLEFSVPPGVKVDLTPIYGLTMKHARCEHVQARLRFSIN
The data set is described as follows: Inhibition of CYP1A2 (unknown origin)-mediated phenacetin metabolite conversion at 10 uM after 20 mins relative to control. As to conditions: probe phenacetin. It is filed as ADME. In short, it runs like this: (§1)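 Human liver microsomes at 0.2 mg/mL in 100 mM phosphate pH 7.4 with 1 mM NADPH. Probe cocktail: midazolam 10 μM, dextromethorphan 10 μM, diclofenac 20 μM, phenacetin 100 μM, mephenytoin 100 μM. Test compound at 10 μM; PBS as negative control. 5 min preincubation at 37 °C, then 20 min reaction started with an NADPH-generating system. Metabolite formation expressed relative to PBS.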

A further data set concerns the target CYP2C19 (Homo sapiens, UniProt P33261). Put plainly: Inhibition of CYP2C19 (unknown origin)-mediated mephenytoin metabolite conversion at 10 uM after 20 mins relative to control. It is filed as ADME. As to conditions: probe mephenytoin. In short, it runs like this:
as §1

The next data set deals with CYP2D6 (Homo sapiens, UniProt P10635). The data set is described as follows: Inhibition of CYP2D6 (unknown origin)-mediated dextromethorphan metabolite conversion at 10 uM after 20 mins relative to control. It is filed as ADME. As to conditions: probe dextromethorphan. The procedure, abridged:
as §1

The target of the next data set is CYP3A4 (Homo sapiens, UniProt P08684). Put plainly: Inhibition of CYP3A4 (unknown origin)-mediated midazolam metabolite conversion at 10 uM after 20 mins relative to control. Format: ADME. As to conditions: probe midazolam. In short, it runs like this: as §1
Another data set has as its target CYP2C9 (Homo sapiens, UniProt P11712). Put plainly: Inhibition of CYP2C9 (unknown origin)-mediated diclofenac metabolite conversion at 10 uM after 20 mins relative to control. As to conditions: probe diclofenac. Format: ADME. In short, it runs like this:
as §1

A short description of data set [4]: Intrinsic clearance in mouse liver microsomes at 1 uM after 5 mins by LC/MS/MS analysis. Format: ADME, Microsome. As to conditions: read-out: CLH.
In data set [5] the target is T1, Bromodomain-containing protein 4. Put plainly: Inhibition of bromodomain BRD4-mediated c-myc mRNA expression in human HT-29 cells at 10 uM after 24 hrs by RT-qPCR analysis relative to control. It is filed as cell-based. In short, it runs like this:
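HT-29 cells (McCoy's 5A, 10% FBS, 37 °C, 5% CO2) seeded in six-well plates overnight, then exposed 24 h to compound at 10 μM final (DMSO stock diluted in saline). Total RNA extracted with Trizol, reverse-transcribed, and quantified by RT-qPCR. c-myc levels normalised to β-actin and expressed relative to untreated control. Three independent experiments, mean ± SD.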
Background: In qPCR the cycle at which signal appears reflects the starting amount.

CYP3A4, sequence (P08684 whole entry): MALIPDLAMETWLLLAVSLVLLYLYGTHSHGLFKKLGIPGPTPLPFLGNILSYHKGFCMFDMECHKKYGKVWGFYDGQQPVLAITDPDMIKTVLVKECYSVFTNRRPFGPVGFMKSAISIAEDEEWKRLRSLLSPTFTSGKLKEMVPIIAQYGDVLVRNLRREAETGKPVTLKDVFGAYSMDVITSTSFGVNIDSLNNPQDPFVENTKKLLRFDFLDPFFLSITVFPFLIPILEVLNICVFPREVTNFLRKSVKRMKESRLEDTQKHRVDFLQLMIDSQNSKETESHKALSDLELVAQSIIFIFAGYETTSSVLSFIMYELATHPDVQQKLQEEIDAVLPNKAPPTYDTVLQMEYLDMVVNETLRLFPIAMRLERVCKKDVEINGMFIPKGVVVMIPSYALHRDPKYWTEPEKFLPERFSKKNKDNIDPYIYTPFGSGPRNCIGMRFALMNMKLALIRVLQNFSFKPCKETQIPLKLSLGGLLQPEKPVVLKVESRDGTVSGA
CYP2C19, sequence (P33261 whole entry): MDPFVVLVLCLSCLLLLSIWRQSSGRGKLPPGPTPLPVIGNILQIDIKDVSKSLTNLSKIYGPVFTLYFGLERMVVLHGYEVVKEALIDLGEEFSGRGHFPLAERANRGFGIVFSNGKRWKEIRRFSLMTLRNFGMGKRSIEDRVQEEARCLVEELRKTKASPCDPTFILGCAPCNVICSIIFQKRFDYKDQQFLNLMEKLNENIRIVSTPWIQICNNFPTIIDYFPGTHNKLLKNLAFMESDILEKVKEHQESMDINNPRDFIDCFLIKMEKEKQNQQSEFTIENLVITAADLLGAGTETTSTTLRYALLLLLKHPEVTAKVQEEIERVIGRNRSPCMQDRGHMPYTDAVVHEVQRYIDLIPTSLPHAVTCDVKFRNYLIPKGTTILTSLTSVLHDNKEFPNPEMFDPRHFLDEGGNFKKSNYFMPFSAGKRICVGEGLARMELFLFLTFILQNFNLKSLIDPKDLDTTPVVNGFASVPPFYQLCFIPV
CYP2D6, sequence (P10635 whole entry): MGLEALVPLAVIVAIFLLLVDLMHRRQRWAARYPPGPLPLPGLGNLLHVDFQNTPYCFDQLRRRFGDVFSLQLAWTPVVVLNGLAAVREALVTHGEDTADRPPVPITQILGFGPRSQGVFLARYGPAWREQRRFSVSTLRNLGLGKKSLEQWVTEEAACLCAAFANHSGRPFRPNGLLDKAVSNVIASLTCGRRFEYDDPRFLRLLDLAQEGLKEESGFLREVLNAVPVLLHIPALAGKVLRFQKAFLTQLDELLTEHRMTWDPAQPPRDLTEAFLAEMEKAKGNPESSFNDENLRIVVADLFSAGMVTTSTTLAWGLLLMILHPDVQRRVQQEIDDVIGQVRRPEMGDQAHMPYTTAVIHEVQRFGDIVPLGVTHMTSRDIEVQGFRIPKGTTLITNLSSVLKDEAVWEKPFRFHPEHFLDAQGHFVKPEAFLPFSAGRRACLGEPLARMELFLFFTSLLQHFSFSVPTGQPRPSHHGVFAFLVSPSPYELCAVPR
CYP2C9, sequence (P11712 whole entry): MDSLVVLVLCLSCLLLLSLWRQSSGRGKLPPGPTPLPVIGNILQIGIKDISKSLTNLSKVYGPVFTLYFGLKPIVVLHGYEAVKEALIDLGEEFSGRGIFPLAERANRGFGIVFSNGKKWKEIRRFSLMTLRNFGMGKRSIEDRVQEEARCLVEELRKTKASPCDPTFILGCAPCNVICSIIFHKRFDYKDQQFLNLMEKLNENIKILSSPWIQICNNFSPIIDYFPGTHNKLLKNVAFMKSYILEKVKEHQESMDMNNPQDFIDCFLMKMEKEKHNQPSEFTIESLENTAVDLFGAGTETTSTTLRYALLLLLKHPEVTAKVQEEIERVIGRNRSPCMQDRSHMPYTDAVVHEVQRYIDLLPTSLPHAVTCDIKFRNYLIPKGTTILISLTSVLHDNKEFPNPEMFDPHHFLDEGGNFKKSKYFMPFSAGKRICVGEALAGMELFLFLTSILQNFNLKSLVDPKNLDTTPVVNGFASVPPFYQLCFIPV

In the case of `O=C(CCc1ccccc1)Nc1cc(-c2csc(=O)[nH]2)ccc1NS(=O)(=O)c1cccs1`, in data set [1], the half-maximal inhibitory concentration (IC50) came to 2.6 µM.
In turn, `O=C(Cc1ccccc1)Nc1cccc(-c2csc(=O)[nH]2)c1` had an inhibition in data set [2] of 45.6%.
Turning to `O=C(Nc1cc(-c2csc(=O)[nH]2)ccc1NS(=O)(=O)c1cccs1)C1CCCC1`, the 50% growth inhibitory concentration (GI50) in the data set on HT-29 came out at 63.6 µM. Moreover, in data set [1], the IC50 was 2.5 µM.
In data set [1], `CCCC(=O)Nc1cc(NS(=O)(=O)c2cccs2)cc(-c2csc(=O)[nH]2)c1` showed an IC50 of 0.79 µM.
In [1], `O=c1[nH]c(-c2cccc(Cl)c2)cs1` gave an IC50 of 24 µM.
In data set [1], `Nc1cccc(-c2csc(=O)[nH]2)c1` showed an IC50 of 42 µM.
Consider `O=c1[nH]c(-c2cccc(NCCc3ccccc3)c2)cs1`, for which, in data set [1], the IC50 stood at 22.8 µM.
With `O=c1[nH]c(-c2cccc(NS(=O)(=O)c3cccs3)c2)cs1`, the results for the microsomal CLint at 1 µM in data set [3] and in data set [4] were 24 µL/min/mg and 120 µL/min/mg, respectively. Also, the inhibition at 20 min, 10 µM on CYP1A2 was determined as 16%; on CYP2C19, 36%; on CYP2D6 it was 22%; at CYP3A4, 17%; at CYP2C9, 34%. In data set [1], this molecule displayed an IC50 of 4.1 µM.
In turn, `O=C(Cc1ccccc1)Nc1cc(-c2csc(=O)[nH]2)ccc1NS(=O)(=O)c1cccs1` came in with a half-inhibitory concentration (IC50) in data set [1] of 3.5 µM.
For the molecule `CCCC(=O)Nc1cc(-c2csc(=O)[nH]2)ccc1NS(=O)(=O)c1cccs1`, the 50% inhibitory concentration (IC50) in data set [1] was determined as 2.4 µM.
Take `Nc1ccc(-c2csc(=O)[nH]2)cc1O`: the concentration for half-maximal inhibition (IC50) in [1] amounted to 23.8 µM.
In data set [2], `O=c1[nH]c(-c2ccc(NS(=O)(=O)c3cccs3)cc2)cs1` returned an inhibition of 38.6%.
For `Nc1ccc(-c2csc(=O)[nH]2)cc1`, the IC50 in data set [1] was found to be 51 µM.
As to `Nc1cc(NS(=O)(=O)c2cccs2)cc(-c2csc(=O)[nH]2)c1`, the GI50 in the data set with HT-29 came to 37.3 µM. In data set [5], this molecule returned an inhibition of over 50%. In [1], this molecule displayed a half-inhibitory concentration (IC50) of 2.6 µM.
In the case of `O=c1[nH]c(-c2cccc(NS(=O)(=O)c3ccc(F)cc3)c2)cs1`, in the data set on HT-29, the concentration for 50% growth inhibition (GI50) stood at 47.8 µM. Moreover, the 50% inhibitory concentration (IC50) in data set [1] came out at 3.7 µM.
Turning to `O=C(CCc1ccccc1)Nc1cc(NS(=O)(=O)c2cccs2)cc(-c2csc(=O)[nH]2)c1`, the IC50 in data set [1] came out at 0.57 µM.
With `Cc1noc(C)c1-c1ccccc1`, the 50% growth inhibitory concentration (GI50) in the data set on HT-29 was 22.5 µM. Also, the inhibition in [5] was over 50%. In data set [1], the IC50 is 0.8 µM.
In data set [1], `Nc1cc(N)cc(-c2csc(=O)[nH]2)c1` registered an IC50 of 50.7 µM.
Still for that read-out and setting: in the case of `O=c1[nH]c(-c2cccc(NS(=O)(=O)Cc3ccccc3)c2)cs1` it was 4.1 µM.
In turn, `O=c1[nH]c(-c2cccc(NS(=O)(=O)c3cccc4cccnc34)c2)cs1` registered an inhibition in [2] of 45.7%.
Same read-out and setting: next, `O=C(Nc1cc(-c2csc(=O)[nH]2)ccc1NS(=O)(=O)Cc1ccccc1)C1CCCC1`: 20.2%.
In data set [1], `O=C(CCC1CCCCC1)Nc1cc(NS(=O)(=O)c2cccs2)cc(-c2csc(=O)[nH]2)c1` came in with an IC50 of 2.2 µM.
The same measure, in the same setting: in the case of `O=c1[nH]c(-c2cccc(NS(=O)(=O)c3cccnc3)c2)cs1` it was 10 µM.
The same measure, in the same setting: in the case of `COc1ccc(S(=O)(=O)Nc2cccc(-c3csc(=O)[nH]3)c2)cc1` it was 4.4 µM.
In turn, `O=c1[nH]c(-c2ccc(NS(=O)(=O)c3cccs3)c(O)c2)cs1` came in with an IC50 in [1] of 3.3 µM.
In the case of `O=C(Nc1cc(NS(=O)(=O)c2cccs2)cc(-c2csc(=O)[nH]2)c1)c1cccs1`, the microsomal CLint at 1 µM stood at 18 µL/min/mg in data set [3] and 52 µL/min/mg in data set [4]. For the same molecule, the inhibition at 20 min, 10 µM was 29% at CYP1A2; 39% at CYP2C19; 20% at CYP2D6; 8% on CYP3A4; 41% at CYP2C9.

Broadly, the IC50 is the concentration needed to halve the response being measured. As usually defined, the inhibition is the drop in the measured response relative to a control, in per cent. One may read the GI50 as the concentration giving 50% growth inhibition. A low value points to greater sensitivity of the cells.
